Bioassay records as filed in PubChem BioAssay.
CHRM4 antagonist = CHRM4 antagonism in calcium assay; P08173; CHO-hM4 cells, ACh EC80, Fluo-8 calcium fluorescence; inhibition, % at 3 µM; 360,000 compounds, 0.73% hits; AID 624125;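 active = inhibition above its plate's cutoff, the mean inhibition of sample wells plus 3 SD, cut at about 27% in these data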;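 note: 0% = acetylcholine EC80 with DMSO and 100% = DMSO without agonist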
M4 ag = agonists of human muscarinic M4 receptor (CHRM4); P08173; CHO-K1 hM4/Gqi5, Fluo-8 calcium fluorescence; vehicle 0%, full acetylcholine response 100%; activation, % at 3 µM; 360,000 compounds, 0.14% hits; AID 624127;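 active = activation above the run mean over all test wells plus 3 SD, cut at about 32% in these data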;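 note: peak over basal fluorescence ratio per well then scaled between controls; 0% = DMSO wells and 100% = acetylcholine at EC100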
CHRM4 PAM = CHRM4 positive allosteric modulation. AID 624126. 360,000 compounds, 0.4% hits. activation, % at 3 µM. P08173. CHO-K1 hM4/Gqi5, Fluo-8 calcium fluorescence, ACh EC20; 0% = ACh EC20, 100% = maximal ACh;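 active = activation above its plate's cutoff, the mean activation of sample wells plus 3 SD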
CHRM5 PAM = positive allosteric modulators of human muscarinic M5 receptor. P08912. 360,000 compounds, 0.3% hits. activation, % at 3 µM. CHO-K1 hM5, Fluo-8 calcium, ACh EC20 PAM; 0% = ACh EC20, 100% = ACh EC100. AID 624038;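 active = activation above the run cutoff, the mean activation of all test compounds plus 3 SD, cut at about 18% in these data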
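System – CHO-K1 hM5 cells · Compound – 3 µM, single dose · Incubation – compound preincubation 140 s before EC20 acetylcholine addition · Technique – Fluo-8 calcium fluorescence · Measure – Max/basal fluorescence ratio as % of EC20–EC100 ACh window · Benchmarks – low control EC20 acetylcholine (0%), high control EC100 acetylcholine (100%) · Replication – singlicate, one well per test compound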
CHRM5 agonist = agonists of human muscarinic M5 receptor (CHRM5). activation, % at 3 µM. P08912. CHO-K1 hM5 cells, Fluo-8 calcium fluorescence; 0% DMSO wells, 100% maximal acetylcholine response. 360,000 compounds, 0.19% hits;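 active = activation above the run's mean over test compounds plus 3 SD, cut at about 23% in these data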;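 note: signal is peak over basal fluorescence ratio across the kinetic read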
M5 antag = blocks acetylcholine activation of human M5 receptor; P08912; CHO-hM5 cells, Fluo-8 calcium fluorescence, ACh EC80; 360,000 compounds, 0.59% hits; inhibition, % at 3 µM;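 active = inhibition above a per-plate cutoff, the mean of that plate's test compounds plus 3 SD, cut at about 27% in these data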;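 note: 0% = acetylcholine EC80 with DMSO and 100% = DMSO without agonist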
The depositor's hits bear a star. A selection: hits, their analogues and other compounds. The true share with any hit is near 1.9%.

SMILES	CHRM4 antagonist	M4 ag	CHRM4 PAM	CHRM5 PAM	CHRM5 agonist	M5 antag
O=[N+]([O-])c1ccc(C[n+]2ccccc2)cc1	3	0	25*	16	-3	-8
Cc1cc(/C=C\c2ccc3cc(N(C)C)ccc3[n+]2C)c(C)n1-c1ccccc1	45*	20	-19	-17	10	40*
O=S(=O)(NCC(c1ccccc1)N1CCNCC1)c1ccc(Cl)cc1 (stereo unspecified)	15	6	-3	-3	-6	3
O=C(NC(NNc1ccc([N+](=O)[O-])cc1)(C(F)(F)F)C(F)(F)F)c1ccc(F)cc1	9	13	-9	-17	9	29*
CN1CCC(C2(O)c3ccccc3CCc3ccccc32)CC1	52*	1	-37	-18	-6	37*
CC(C)C(=O)Nc1nc2cc3c(cc2s1)OCCO3	0	-1	-8	-4	3	6
CCC(C)(C)n1nnnc1C(c1ccc(Cl)cc1)N1CCN(C)CC1 (stereo unspecified)	1	1	20*	-2	-5	-13
COc1ccc(C(=O)n2nc(C)c(Br)c2C)cc1	4	1	12	21*	-10	-10
CN(C)CCCN1c2ccccc2Sc2ccc(C(F)(F)F)cc21	83*	11	-17	-18	1	98*
Cc1ccccc1C(OCCN(C)C)c1ccccc1 (stereo unspecified)	62*	2	-18	-19	-1	92*
CC(C)CCC(CCNCc1ccccn1)c1ccc(Cl)cc1 (stereo unspecified)	6	4	-5	-6	-5	4
O=C(NCc1ccco1)c1nnc(Cc2ccc(F)cc2)o1	8	0	-5	-5	1	2
CCC(=O)N1CCC(C)(C(=O)Nc2ccc3c(c2)OCCO3)C1 (stereo unspecified)	-4	1	-5	4	-1	-12
CCC(=O)c1ccc(OC(=O)c2ccc(Br)o2)cc1	1	33*	-10	-7	36*	0
Cc1cc(C)c(OCC(=O)Nc2ccccc2N2CCCCC2)c(C)c1	-22	5	6	-2	1	5
Oc1ccc2c(c1)OCC1(O)Cc3cc(O)c(O)cc3C21 (stereo unspecified)	6	52*	-17	-4	8	6
CN(C)[C@@H]1CCC[C@H]1OC(=O)C(c1ccccc1)c1ccccc1	20	0	-14	-19	-8	53*
Cc1ccc2nc(-c3ccc(Cl)cc3)c(Cc3cccc(Cl)c3)n2c1	-3	-1	-4	-20	-6	1
COc1ccc(CN2C(=O)CSCC2(C)C(=O)Nc2c(C)cccc2C)cc1 (stereo unspecified)	-14	3	2	-3	0	3
CSCCC(C(=O)NC1CCCC1)n1c(C2CC2)nc2ccccc21 (stereo unspecified)	2	0	1	1	-3	10
CC1(c2ccc(OC(F)F)cc2)NC(=O)N(CC(=O)Nc2cccc(F)c2)C1=O (stereo unspecified)	26*	98*	-23	1	45*	25
CCN(CC)c1ccc(Nc2nc(N3CCOCC3)c3ccccc3n2)cc1	20	7	-21	-15	-5	30*
CCCCN(C)S(=O)(=O)c1cc2c(cc1Br)CCN2C(=O)C1CC1	-11	8	10	-1	-4	24
CNc1ccc2c3c(cccc13)C(=O)N(C)C2=O	40*	229*	-23	-20	125*	43*
Cc1cc2c(c(=O)n1Cc1ccco1)C(c1cccnc1)C(C#N)=C(N)O2 (stereo unspecified)	12	0	30*	-6	4	1
CN(C)CC1CC/C(=C\c2ccc(O)cc2)C1=O (stereo unspecified)	39*	8	-3	-8	3	10
Cc1ccccc1/C=N/NC(=O)Cn1nnc(N)n1	-7	1	12	7	-1	-8
CC1(C)NC(=O)N(CC(=O)OCC(=O)Nc2cccc(F)c2)C1=O	-1	1	3	37*	-5	9
CCC(C)Sc1cc(-c2nc3cc(C)ccn3c2NC2CCCCC2)ccc1OC (stereo unspecified)	10	7	-10	-12	-5	19
